Rows were chosen to be rich in hits. Some 3% of all compounds tested hit in one or more screens of this group.
Casp6 inh: human caspase-6 inhibitors, primary screen, biochemical, VEID-R110 fluorescence, single point, set 2; 350,000 compounds, 0.53% hits; purified caspase-6, Z-VEID-R110 cleavage fluorescence; inhibition, % at 12.5 µM;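 active = mean inhibition across replicates at least about 35%, with every replicate also reaching that limit, limit read from the data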
Target sequence (P55212 24-179 limits assumed): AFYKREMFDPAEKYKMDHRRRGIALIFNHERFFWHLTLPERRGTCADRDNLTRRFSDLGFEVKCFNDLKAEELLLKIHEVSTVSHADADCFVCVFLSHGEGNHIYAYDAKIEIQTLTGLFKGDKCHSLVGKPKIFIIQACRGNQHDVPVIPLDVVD
Target sequence (P55212 194-293 limits assumed): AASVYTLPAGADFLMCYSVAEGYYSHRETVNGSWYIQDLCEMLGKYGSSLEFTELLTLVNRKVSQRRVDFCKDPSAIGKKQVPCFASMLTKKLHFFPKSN
Wnt act: Wnt/beta-catenin pathway activators, primary screen, cell-based, plate reader, single point. Wnt/beta-catenin reporter cell assay, activator. activation, % at 9.35 µM. 300,000 compounds, 1.2% hits. AID 743398, 2014; in the data active = activation above about 30%, passing the limit was not always enough
NSD2 inh: NSD2 histone methyltransferase inhibitors, primary screen, biochemical, AlphaScreen, single concentration, set 2 | Histone-lysine N-methyltransferase NSD2 (Homo sapiens), O96028 | NSD2 peptide methylation, 120 min | AID 743445, 2014 | inhibition, % at 12.5 µM | 310,000 compounds, 0.54% hits; in the data active = inhibition above about 50%
Xi reactivation: activators of inactive X chromosome reactivation, primary screen, imaging, XiGFP fibroblasts, GFP high-content imaging, set 2; XiGFP mouse fibroblasts, % GFP-positive cells imaging, 3 d; cells co-treated with 5-aza-dC sensitizer; scaled so ellipticine positive control = 100%; activation, % at 7.58 µM; 360,000 compounds, 0.055% hits; AID 743238, 2013;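 active = mean normalized replicate activation at least 10% and every replicate at or above 10%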
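System: XiGFP fibroblasts, SV40-immortalized. Medium: DMEM plus 5-aza-dC sensitizer. Doses: single point. Timing: 3 d treatment, 15 min room-temperature fixation. Control set: ellipticine 6 µM.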
esBAF inh: Bmi1 luciferase reporter increase in mESCs, primary screen, esBAF inhibitor project, mouse ES cells, Bmi1 luciferase knock-in, single point. 24 h; 100% = twice the neutral-well signal. 350,000 compounds, 2% hits. AID 602393, 2012. reporter increase, % at 12.5 µM; in the data active = activation above about 40%;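 note: a rise in the Bmi1 reporter signal indicates esBAF inhibition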
MITF act: activators of MITF-driven TRPM1 promoter reporter, primary screen, cell-based, SK-MEL-5, luciferase, single point | SK-MEL-5 TRPM1-promoter luciferase, 24 h; % of positive control, neutral wells = 0 | activation, % at 12.5 µM | 300,000 compounds, 0.75% hits | AID 588334, 2011;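 active = mean activation of at least 80% with every replicate also reaching 80%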
AlphaScreen art: AlphaScreen signal interference with preloaded methylated product, dose response, artefact control for NSD2 inhibitor project, biochemical, cherry-picked samples | AID 1053174, 2014 | AC35, µM (highest dose often 10 µM) | 1,500 compounds, 9.4% hits | AlphaScreen artifact counterscreen, preloaded methylated H4 peptide | shares compounds with NSD2 inh; call rule not given here
Numbers stand for hits; i = inactive; ? = inconclusive; nt = no result shown.

SMILES	Casp6 inh	Wnt act	NSD2 inh	Xi reactivation	esBAF inh	MITF act	AlphaScreen art
CCNCCNc1ccc(Cl)cc1[N+](=O)[O-]	nt	i	63.8	nt	i	i	i
Cc1ccc(C(=O)C2CCN(S(=O)(=O)c3ccc(C(=O)O)cc3)CC2)cc1	nt	i	65.6	i	i	i	i
CN(C)Cc1cn(CC[C@H]2CC[C@@H](NS(=O)(=O)c3ccccc3)[C@@H](CO)O2)nn1	i	nt	nt	i	i	nt	nt
O=C(N[C@@H]1CC[C@H](CCn2cc(C3(O)CCCC3)nn2)O[C@@H]1CO)C1CCCC1	i	nt	nt	i	i	nt	nt
COc1ccccc1C(=O)Nc1ccc(NC(=O)C2CCCCC2)nc1	i	i	i	i	i	i	nt
Cc1ccc(S(=O)(=O)N(C)CC(=O)NCCCn2ccnc2)cc1	i	i	115	i	i	i	i
Cn1c(=O)c2c(-c3ccccc3)n(Cc3cccnc3)cc2n(C)c1=O	nt	i	52.7	nt	i	i	i
CCS(=O)(=O)Nc1ccc2c(c1)C(=O)N(C)[C@@H]1CC[C@@H](CC(=O)Nc3ccccc3)O[C@H]1CO2	i	nt	nt	i	i	nt	nt
C[C@H](CO)N1C[C@H](C)[C@H](CN(C)C(=O)Nc2ccc3c(c2)OCO3)OCCCC[C@H](C)Oc2ccc(NS(=O)(=O)c3ccc(Cl)cc3)cc2C1=O	i	nt	nt	i	i	nt	nt
O=C(Nc1ccc(N2CCOCC2)cc1N1CCOCC1)c1ccc([N+](=O)[O-])cc1	nt	nt	i	nt	i	i	nt
CC(=O)c1cccc(NC(=O)NCc2ccc3c(c2)OCO3)c1	i	i	i	i	i	i	nt
CCCNC(=O)N1CC(=O)N2[C@H](CO)[C@@H](c3ccc(C#Cc4cccc(F)c4)cc3)[C@H]2C1	i	nt	nt	i	nt	nt	nt
CCCN(CCC)CCCNC(=O)c1cn(CC)c2ccc(S(=O)(=O)N3CCc4ccccc4C3)cc2c1=O	i	i	50.4	i	i	i	i
Cc1c(C(=O)N/N=C/c2ccc(-c3ccccc3[N+](=O)[O-])o2)sc(N)c1C#N	nt	i	i	i	i	i	nt
CCNC(=O)C[C@@H]1CC[C@@H]2[C@H](COC[C@H](O)CN2C(=O)Nc2c(C)noc2C)O1	i	nt	nt	i	i	nt	nt
c1coc(-c2nnc(-c3ccco3)nn2)c1	89	i	140	i	i	i	i
CNCCC1Sc2ccccc2Oc2ccccc21 (configuration not stated)	i	i	100.4	i	i	i	i
CCS(=O)(=O)N1CC(=O)N2[C@H](C1)[C@@H](c1ccc(C#CCC3CCCC3)cc1)[C@@H]2CO	i	nt	nt	i	nt	nt	nt
CCCC(=O)Nc1cc(-c2nc3ncccc3o2)ccc1C	nt	i	i	nt	i	i	nt
O=C(Nc1nc(-c2ccco2)cs1)c1ccccc1	nt	nt	i	nt	i	?	nt
O=C(NCCCn1ccnc1)C1CCN(S(=O)(=O)c2ccc(F)cc2)CC1	i	i	57	i	i	nt	i
O=C(NCC1CC1)c1ccc(-n2ccnc2)c2ccoc12	i	i	63.2	i	i	nt	i
Nc1nonc1-c1nc2ccccc2n1CC(=O)N/N=C/c1ccc(-c2ccccc2C(=O)O)o1	60.1	i	62.7	i	nt	i	i
Cc1cccc(C(=O)Nc2cccc(-c3cnc4ccccc4n3)c2)c1	nt	nt	56.9	nt	i	i	i
CC1CCCCN1C(=O)CCNC(=O)Cn1cnc2ccccc2c1=O (configuration not stated)	i	i	93.5	i	i	i	i
SMILES	Casp6 inh	Wnt act	NSD2 inh	Xi reactivation	esBAF inh	MITF act	AlphaScreen art
CCOc1ccc(NC(=O)CSc2nc3ccccc3c(=O)n2CCCC(=O)N2CCCC2)cc1	nt	i	118	nt	i	nt	i
COc1ccc(C2CC(c3ccc(Cl)cc3)=NN2C(C)=O)cc1 (configuration not stated)	i	i	54.5	i	51.6	i	i
CN(C(=S)NC(=O)C1(C)CC1(Cl)Cl)c1ccccc1 (configuration not stated)	nt	i	58.6	nt	i	i	i
Cc1csc(NC(=O)CSc2nc3sc(C)c(C)c3c(=O)[nH]2)n1	nt	i	i	nt	i	nt	nt
COc1ccccc1-c1cc(C(=O)N2CCN(c3ccc(F)cc3)CC2)no1	nt	i	i	nt	i	i	nt
O=C(/C=C/c1ccco1)Nc1cccc(C(=O)Nc2ccccc2C(=O)O)c1	59.9	i	75.8	i	i	i	i
CCCN(C)C[C@H]1Oc2cc(C#Cc3cccc(OC)c3)ccc2S(=O)(=O)N([C@H](C)CO)C[C@H]1C	nt	nt	nt	i	i	nt	nt
NC(=O)c1[nH]cnc1N=NN(CCO)Cc1ccccc1	i	i	69	i	i	nt	i
O=C(O)C1CCN(C(=O)c2ccco2)CC1	i	i	i	i	i	i	nt
Cc1c(-c2ccc(/C=N/NC(=O)C(=O)Nc3ccccc3F)o2)cccc1[N+](=O)[O-]	i	i	64	i	nt	nt	i
C=CCNc1nnc(-c2ccncc2)s1	nt	nt	i	nt	nt	i	nt
O=C(Nc1ccc2c(c1)C(=O)OC2)c1ccc(Cl)cc1	i	i	i	i	i	i	nt
COC(=O)C1CCN(C2=C(NS(=O)(=O)c3ccc(Cl)cc3)C(=O)c3ccccc3C2=O)CC1	i	i	61.9	i	i	i	7.82µM
COCCNC(=O)Cc1c(C)c2c(cc(C)c3c(C)coc32)oc1=O	i	i	50.8	i	i	i	i
NC(=O)C1CCN(C2=C(NS(=O)(=O)c3ccc(Cl)cc3)C(=O)c3ccccc3C2=O)CC1	i	i	76.6	i	nt	i	i
CCc1nnc(NC(=S)Nc2ccccc2)s1	i	i	i	i	nt	i	nt
Cc1[nH]n(-c2ccccc2)c(=O)c1C(c1cccc([N+](=O)[O-])c1)c1c(C)[nH]n(-c2ccccc2)c1=O	i	i	i	i	nt	i	nt
COc1cc(/C=C2/C(C)=C(C#N)c3nc(N)c(C#N)c(C)c32)ccc1OCC(=O)O	nt	i	i	i	nt	i	nt
C[C@H](CO)N1C[C@H](C)[C@@H](CN(C)C(=O)NC2CCCCC2)Oc2c(NC(=O)Cn3cnnn3)cccc2C1=O	nt	nt	nt	i	nt	nt	nt

Bioassay records (PubChem BioAssay)
